Among the data in ChEMBL document CHEMBL4414557, “Labdanes, Withanolides, and Other Constituents from Physalis nicandroides” (J Nat Prod, 2019) are inhibition, Activity and IC50 values, retold here.

SMILES strings stand for the structures. The source made the active and inactive calls. The calls are words filed in the database; no cut-off is given here.

The subject of test [1] is Saccharomyces cerevisiae. Nature of the test: Inhibition of yeast alpha-glucosidase type 1 at 100 uM using p-Nitrophenyl alpha-D-glucopyranoside as substrate preincubated for 10 mins followed by incubation with substrate for 15 mins and measured after 5 mins by microplate reader analysis. A digest of the protocol:
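Sample in DMSO–H2O 1:1 added to PBS (67 mM, pH 6.8) with glutathione (3 mM in PBS) and enzyme (0.2 U mL−1 in PBS), preincubated 10 min at 37 °C. p-Nitrophenyl α-D-glucopyranoside (23.2 mM in PBS) then added, 15 min at 37 °C with agitation. Stopped with 1 M Na2CO3, read at 405 nm after 5 min. Percent inhibition versus negative control, triplicate. Quercetin positive control.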

Test [2] deals with Acetylcholinesterase (Electrophorus electricus) (UniProt O42275). Nature of the test: Activation of Electrophorus electricus AChE at 100 uM using acetylthiocholine iodide as substrate preincubated for 30 mins followed by substrate addition and measured after 5 mins by Ellman's method relative to control. Background: Ellman's reagent forms a yellow product with free thiols.
Acetylcholinesterase (Electrophorus electricus), sequence (O42275 24-633 limits assumed): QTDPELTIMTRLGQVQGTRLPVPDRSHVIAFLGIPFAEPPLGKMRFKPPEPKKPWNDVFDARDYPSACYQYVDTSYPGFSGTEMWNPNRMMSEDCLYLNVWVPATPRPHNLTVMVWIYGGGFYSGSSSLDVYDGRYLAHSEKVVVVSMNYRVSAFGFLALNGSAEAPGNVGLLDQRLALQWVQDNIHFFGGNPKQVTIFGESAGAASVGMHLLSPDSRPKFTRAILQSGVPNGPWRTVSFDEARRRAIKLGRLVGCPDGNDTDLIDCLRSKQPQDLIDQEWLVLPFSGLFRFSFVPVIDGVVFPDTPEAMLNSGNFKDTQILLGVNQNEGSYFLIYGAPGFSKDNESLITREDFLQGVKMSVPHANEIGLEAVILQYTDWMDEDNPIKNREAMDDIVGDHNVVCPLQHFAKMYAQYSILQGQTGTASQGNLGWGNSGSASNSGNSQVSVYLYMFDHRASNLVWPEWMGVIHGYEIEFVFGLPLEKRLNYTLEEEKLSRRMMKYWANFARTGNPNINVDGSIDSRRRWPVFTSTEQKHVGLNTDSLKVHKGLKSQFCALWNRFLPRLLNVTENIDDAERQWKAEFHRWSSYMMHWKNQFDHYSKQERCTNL
Test [3] has the same target. Nature of the test: Inhibition of Electrophorus electricus AChE at 100 uM using acetylthiocholine iodide as substrate preincubated for 30 mins followed by substrate addition and measured after 5 mins by Ellman's method relative to control.
In test [4] the test system is Saccharomyces cerevisiae. Nature of the test: Activation of yeast alpha-glucosidase type 1 at 100 uM using p-Nitrophenyl alpha-D-glucopyranoside as substrate preincubated for 10 mins followed by incubation with substrate for 15 mins and measured after 5 mins by microplate reader analysis relative to control. In short, it runs like this:
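Yeast α-glucosidase type I (25 μL, 0.2 U mL−1 in PBS) with glutathione (25 μL, 3 mM) in phosphate buffer (67 mM, pH 6.8). Samples were added in DMSO–H2O 1:1 and preincubated 10 min at 37 °C. Then p-nitrophenyl α-D-glucopyranoside (25 μL, 23.2 mM) was added, 15 min at 37 °C with agitation. Stopped with 1 M Na2CO3; A405 read. % vs negative control; triplicate, mean ± SD.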

Test [5] addresses Acetylcholinesterase (Electrophorus electricus, UniProt O42275). Nature of the test: Inhibition of Electrophorus electricus AChE using acetylthiocholine iodide as substrate preincubated for 30 mins followed by substrate addition and measured after 5 mins by Ellman's method.

Acetylcholinesterase, sequence (O42275 whole entry): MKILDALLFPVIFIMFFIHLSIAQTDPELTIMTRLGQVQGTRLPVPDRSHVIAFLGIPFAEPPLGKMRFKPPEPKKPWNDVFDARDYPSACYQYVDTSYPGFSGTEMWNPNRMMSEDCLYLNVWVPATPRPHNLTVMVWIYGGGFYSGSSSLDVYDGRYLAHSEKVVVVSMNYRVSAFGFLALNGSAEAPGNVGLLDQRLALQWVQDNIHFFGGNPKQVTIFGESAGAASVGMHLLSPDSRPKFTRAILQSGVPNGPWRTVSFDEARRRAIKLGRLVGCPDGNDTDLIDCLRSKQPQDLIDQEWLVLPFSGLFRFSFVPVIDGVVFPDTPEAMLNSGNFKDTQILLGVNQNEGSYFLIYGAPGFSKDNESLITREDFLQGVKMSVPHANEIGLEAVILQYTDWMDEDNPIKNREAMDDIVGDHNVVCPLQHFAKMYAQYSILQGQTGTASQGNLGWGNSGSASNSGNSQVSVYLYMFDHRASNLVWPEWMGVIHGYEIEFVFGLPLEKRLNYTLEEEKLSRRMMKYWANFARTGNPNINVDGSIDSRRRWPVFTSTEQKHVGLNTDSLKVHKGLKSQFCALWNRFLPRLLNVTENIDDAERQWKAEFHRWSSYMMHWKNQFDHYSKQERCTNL

For orientation: inhibition means the percentage by which the read-out fell short of the control. For `CC(=O)O[C@H]1C[C@H]([C@@](C)(O)[C@H]2CC(C)=C(C)C(=O)O2)[C@@]2(C)CC[C@H]3[C@@H](C[C@H]4O[C@]45CC=CC(=O)[C@]35C)[C@@]12O`, the inhibition entry in test [1] was “Active”. Further, in test [2], the Activity lay within 6.7 to 96%.
Consider `CC(=O)O[C@H]1C[C@H]([C@@](C)(O)[C@H]2CC(C)=C(C)C(=O)O2)[C@@]2(C)CC[C@H]3[C@@H](C[C@@H](O)[C@@]4(Cl)CC=CC(=O)[C@]34C)[C@@]12O`, for which the inhibition result in test [1] was “Active”. Moreover, the Activity in test [2] lay within 6.7 to 96%.
Consider `C=C(C)C(C)(O)CC[C@@H](C)[C@H]1CC[C@H]2[C@@H]3CC=C4C[C@@H](O)CC[C@]4(C)[C@H]3CC[C@]12C` (stereo partly drawn), for which, in test [3], the inhibition came out at 24%. Moreover, the inhibition result in test [1] is “Active”.
In the case of `C=C1CC[C@H]2C(C)(C)CCC[C@]2(C)[C@H]1C[C@H](O[C@@H]1O[C@H](CO)[C@@H](O)[C@H](O)[C@H]1O)/C(C)=C/CO`, the Activity in test [4] is 1.1 to 29.4%; in test [2], 6.7 to 96%.
In the case of `C=C(CC[C@@H]1[C@@]2(C)CCCC(C)(C)[C@@H]2CC[C@@]1(C)O)[C@H](O)CO`, the results for the Activity in test [4] and in test [2] were 1.1 to 29.4% and 6.7 to 96%, respectively.
`C=C(CC[C@@H]1[C@@]2(C)CCCC(C)(C)[C@@H]2CC[C@@]1(C)O)[C@@H](O)CO`: the Activity in test [4] lay within 1.1 to 29.4%; in test [2], 6.7 to 96%.
For the molecule `CO[C@@H]1CC(=O)[C@]2(C)[C@H]3CC[C@]4(C)[C@@H]([C@@](C)(O)[C@H]5CC(C)=C(C)C(=O)O5)C[C@H](OC(C)=O)[C@]4(O)[C@@H]3C[C@H]3O[C@]32C1`, the inhibition result in test [1] is “Active”. In test [2], this molecule yielded an Activity of 6.7 to 96%.
In general, IC50 refers to the concentration at which inhibition is half-maximal. Lower therefore signals greater potency in that assay. `C=C1CC[C@H]2C(C)(C)CCC[C@]2(C)[C@H]1Cc1occc1C`: the inhibition in test [3] is 57.5%. Besides, the IC50 in test [5] is 64.4 µM. This molecule also gave an Activity in test [4] of 1.1 to 29.4%.
Regarding `C=C1CC[C@H]2C(C)(C)CCC[C@]2(C)[C@H]1C[C@H](O)/C(C)=C/CO`, the Activity in test [4] was 1.1 to 29.4%; in test [2], 6.7 to 96%.
In the case of `C=C1CC[C@H]2C(C)(C)CCC[C@]2(C)[C@H]1C[C@H](O[C@@H]1O[C@H](COC(C)=O)[C@@H](OC(C)=O)[C@H](OC(C)=O)[C@H]1OC(C)=O)/C(C)=C/COC(=O)CC(C)C`, the inhibition result in test [1] was “Active”. The molecule further showed an Activity in test [2] of 6.7 to 96%.
With `C=C1CC[C@H]2C(C)(C)CCC[C@]2(C)[C@H]1C[C@H](O[C@@H]1O[C@H](CO)[C@@H](O)[C@H](O)[C@H]1O)/C(C)=C/COC(=O)CC(C)C`, the Activity lay within 1.1 to 29.4% in test [4] and 6.7 to 96% in test [2].
With `CC(=O)O[C@H]1C[C@H]([C@@](C)(O)[C@H]2CC(C)=C(C)C(=O)O2)[C@@]2(C)CC[C@H]3[C@@H](C[C@@H](OC(C)=O)[C@@]4(Cl)CC=CC(=O)[C@]34C)[C@@]12O`, the inhibition entry in test [1] is “Active”. In addition, the Activity in test [2] lay in the range of 6.7 to 96%.
In the case of `C=C1CC[C@H]2C(C)(C)CCC[C@]2(C)[C@H]1C[C@@H](O)/C(C)=C/CO`, the Activity in test [4] is 1.1 to 29.4%; in test [2] it was 6.7 to 96%.
For `C=C1CC[C@H]2C(C)(C)CCC[C@]2(C)[C@H]1CC(=O)/C(C)=C/CO`, in that order: 1.1 to 29.4% and 6.7 to 96%.
For `C/C(=C\CO)CC[C@@H]1[C@@]2(C)CCCC(C)(C)[C@@H]2CC[C@@]1(C)O`, in that order: 1.1 to 29.4% and 6.7 to 96%.
As for `C=C1CC[C@H]2C(C)(C)CCC[C@]2(C)[C@H]1CC/C(=C/CO)CO`, in test [3], the inhibition amounted to 33.9%. Further, in test [1], the inhibition result was “Active”.
